pIC50: −log10 of the molar value.
What was measured:
KB = experiment: Antiproliferative activity against human KB cells after 72 hrs by SRB assay; type: functional, cell-based
MCF7 = experiment: Antiproliferative activity against human MCF7 cells after 72 hrs by SRB assay; type: functional, cell-based; details: MCF7, 72 h
MDA-MB-231 = experiment: Antiproliferative activity against human MDA-MB-231 cells after 72 hrs by SRB assay; type: functional, cell-based; details: MDA-MB-231, 72 h
A549 = experiment: Antiproliferative activity against human A549 cells after 72 hrs by SRB assay; type: functional, cell-based; details: A549, 72 h
[1] = Antiproliferative activity against human KBVIN cells after 72 hrs by SRB assay; type: functional, cell-based
[2] = Cytotoxicity against human MT4 cells assessed as reduction in cell viability after 3 days by cytoTox-Glo reagent based assay
[3] = Selectivity index, ratio of CC50 for human MT4 cells to IC50 for HIV1 NL4-3 infected in human MT4 cells; type: toxicity, cell-based; details: read-out: Ratio CC50/IC50
In short: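 Selectivity index computed as CC50 (MT4 CytoTox-Glo, 3 days) divided by anti-HIV IC50 (NL4-3 Nanoluc-sec luciferase in MT4, day 3); SI below 5 regarded as no selective activity.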

[4] = system: Human immunodeficiency virus 1; experiment: Antiviral activity against HIV1 NL4-3 infected in human MT4 cells assessed as inhibition of viral replication after 3 days by luciferase reporter gene assay; type: functional, organism-based; details: for pIC50: Human immunodeficiency virus 1, NL4-3, MT4, 72 h, read-out: IC50; for IC50: mt4
In short: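 MT4 cells (1 × 10^5 cells/mL) infected with HIV-1 NL4-3 Nanoluc-sec reporter virus at 50 TCID50/well alongside a range of compound concentrations (multicycle replication). Supernatants harvested on day 3 post-infection and read for secreted luciferase (Nano-Glo).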

**Q.** Which results are given for `CO[C@H]1O[C@]2(C=C(C)C(=O)O2)C[C@@H]1[C@H]1CC[C@@]2(C)[C@@H]3CC[C@H]4C(C)(C)C(=O)C=C[C@@]45C[C@@]35CC[C@]12C`?
**A.** pIC50 (KB): < 5.00; pIC50 (MCF7): 5.00; pIC50 (MDA-MB-231): < 5.00; pIC50 (A549): 5.05; pIC50 [1]: 5.21

**Q.** With `CC(C)=CC(=O)C[C@@H](C)[C@H]1CC[C@@]2(C)[C@@H]3CC[C@H]4C(C)(C)C(=O)C=C[C@@]45C[C@@]35CC[C@]12C` as the compound, how does the pIC50 (KB) read?
**A.** The pIC50 was under 5.00.

**Q.** What about the pIC50 (MCF7) of the same compound?
**A.** The pIC50 was under 5.00.

**Q.** And the pIC50 (MDA-MB-231)?
**A.** Its pIC50 is under 5.00.

**Q.** And the pIC50 (A549)?
**A.** Its pIC50 is under 5.00.

**Q.** What about the pIC50 [1] of the same compound?
**A.** The pIC50 was under 5.00.

**Q.** Which CC50 at 72 h [2] does the source give for `Cc1cn([C@H]2C[C@H](N=[N+]=[N-])[C@@H](CO)O2)c(=O)[nH]c1=O` [ZIDOVUDINE] here?
**A.** Its CC50 at 72 h is over 3.74 µM.

**Q.** What does the source list for `CC1=C[C@@]2(C[C@H]([C@H]3CC[C@@]4(C)[C@@H]5CC[C@H]6C(C)(C)C(=O)C=C[C@@]67C[C@@]57CC[C@]34C)CO2)OC1=O`?
**A.** pIC50 (KB): < 5.00; pIC50 (MCF7): < 5.00; pIC50 (MDA-MB-231): < 5.00; pIC50 (A549): 5.09; pIC50 [1]: < 5.00

**Q.** With `CC(=O)O[C@H]1C(=O)[C@@]2(C)[C@H]([C@H](OC(=O)c3ccccc3)[C@]3(O)C[C@H](OC(=O)[C@H](O)[C@@H](NC(=O)c4ccccc4)c4ccccc4)C(C)=C1C3(C)C)[C@]1(OC(C)=O)CO[C@@H]1C[C@@H]2O` [PACLITAXEL] as the compound, how does the pIC50 (MCF7) read?
**A.** Its pIC50 is 7.95.

**Q.** And the pIC50 (MDA-MB-231)?
**A.** The pIC50 was 8.09.

**Q.** What about the pIC50 (A549) of the same compound?
**A.** The pIC50 was 8.20.

**Q.** And the pIC50 [1]?
**A.** The pIC50 was 5.56.

**Q.** Which results are given for `CC1=C[C@@]2(C[C@H]([C@H]3CC[C@@]4(C)[C@@H]5CC[C@H]6C(C)(C)C(=O)C=C[C@]67C[C@]57CC[C@]34C)CO2)OC1=O`?
**A.** pIC50 (KB): < 5.00; pIC50 (MCF7): < 5.00; CC50 at 72 h [2]: 4.6 µM; pIC50 (MDA-MB-231): < 5.00; selectivity ratio [3]: 5.8; pIC50 [4]: 6.10; pIC50 (A549): < 5.00; pIC50 [1]: < 5.00

**Q.** Which results are given for `CC(C)=CC(=O)C[C@@H](C)[C@H]1CC[C@@]2(C)[C@@H]3CC[C@H]4C(C)(C)C(=O)C=C[C@]45C[C@]35CC[C@]12C`?
**A.** pIC50 (KB): < 5.00; pIC50 (MCF7): < 5.00; pIC50 (MDA-MB-231): < 5.00; selectivity ratio [3]: < 5; IC50 [4]: Not Active; pIC50 (A549): < 5.00; pIC50 [1]: 5.08

**Q.** With `CO[C@H]1O[C@]2(C=C(C)C(=O)O2)C[C@@H]1[C@H]1CC[C@@]2(C)[C@@H]3CC[C@H]4C(C)(C)C(=O)C=C[C@]45C[C@]35CC[C@]12C` as the compound, how does the pIC50 (KB) read?
**A.** The pIC50 was under 5.00.

**Q.** And the pIC50 (MCF7)?
**A.** Its pIC50 is under 5.00.

**Q.** What about the CC50 at 72 h [2] of the same compound?
**A.** Its CC50 at 72 h is 12.6 µM.

**Q.** What about the pIC50 (MDA-MB-231) of the same compound?
**A.** The pIC50 was under 5.00.

**Q.** What about the selectivity ratio [3] of the same compound?
**A.** Its selectivity ratio is 5.3.

**Q.** And the pIC50 [4]?
**A.** Its pIC50 is 5.62.

**Q.** What about the pIC50 (A549) of the same compound?
**A.** The pIC50 was under 5.00.

**Q.** And the pIC50 [1]?
**A.** Its pIC50 is under 5.00.

**Q.** Which results are given for `CC1(C)CC[C@]2(C)CC=C3[C@]4(C)CC[C@H]5C(C)(C)C(=O)CC[C@]5(C)[C@H]4CC[C@@]3(C)[C@@H]2C1` [TARAXERONE]?
**A.** pIC50 (KB): < 5.00; pIC50 (MCF7): < 5.00; pIC50 (MDA-MB-231): < 5.00; pIC50 (A549): < 5.00; pIC50 [1]: < 5.00

**Q.** With `CC(=O)/C=C1/C=C([C@H]2CC[C@@]3(C)[C@@H]4CC[C@H]5C(C)(C)C(=O)C=C[C@@]56C[C@@]46CC[C@]23C)C(=O)N1` as the compound, how does the pIC50 (KB) read?
**A.** The pIC50 was 5.10.

**Q.** And the pIC50 (MCF7)?
**A.** The pIC50 was under 5.00.

**Q.** What about the pIC50 (MDA-MB-231) of the same compound?
**A.** Its pIC50 is 5.00.

**Q.** And the selectivity ratio [3]?
**A.** Its selectivity ratio is under 5.

**Q.** What about the IC50 [4] of the same compound?
**A.** The IC50 was “Not Active”.

**Q.** And the pIC50 (A549)?
**A.** Its pIC50 is 5.03.

**Q.** And the pIC50 [1]?
**A.** The pIC50 was 5.16.

**Q.** With `CC(C)=CC(=O)CC(C(=O)O)[C@H]1CC[C@@]2(C)[C@@H]3CC[C@H]4C(C)(C)C(=O)C=C[C@@]45C[C@@]35CC[C@]12C` (some centres undefined) as the compound, how does the pIC50 (KB) read?
**A.** Its pIC50 is under 5.00.

**Q.** And the pIC50 (MCF7)?
**A.** The pIC50 was under 5.00.

**Q.** And the pIC50 (MDA-MB-231)?
**A.** The pIC50 was under 5.00.

**Q.** And the pIC50 (A549)?
**A.** The pIC50 was under 5.00.

**Q.** What about the pIC50 [1] of the same compound?
**A.** The pIC50 was under 5.00.

**Q.** What does the source list for `CO[C@H]1O[C@@]2(C=C(C)C(=O)O2)C[C@@H]1[C@H]1CC[C@@]2(C)[C@@H]3CC[C@H]4C(C)(C)C(=O)C=C[C@@]45C[C@@]35CC[C@]12C`?
**A.** pIC50 (KB): < 5.00; pIC50 (MCF7): < 5.00; pIC50 (MDA-MB-231): < 5.00; selectivity ratio [3]: < 5; IC50 [4]: Not Active; pIC50 (A549): < 5.00; pIC50 [1]: < 5.00

**Q.** What does the source list for `CO[C@@H]1O[C@@]2(C=C(C)C(=O)O2)C[C@@H]1[C@H]1CC[C@@]2(C)[C@@H]3CC[C@H]4C(C)(C)C(=O)C=C[C@@]45C[C@@]35CC[C@]12C`?
**A.** pIC50 (KB): < 5.00; pIC50 (MCF7): < 5.00; pIC50 (MDA-MB-231): < 5.00; selectivity ratio [3]: < 5; IC50 [4]: Not Active; pIC50 (A549): 5.04; pIC50 [1]: 5.24

Reference: ChEMBL document CHEMBL4145651, “Kleinhospitine E and Cycloartane Triterpenoids from Kleinhovia hospita” (J Nat Prod, 2018)
